Measured values published in ChEMBL document CHEMBL4732167, “Structure based design, synthesis, and biological evaluation of imidazole derivatives targeting dihydropteroate synthase enzyme” (Bioorg Med Chem Lett, 2021).
≈ marks a conversion by molar mass, not a printed value.

Experiments:
Aspergillus niger = test: Antifungal activity against Aspergillus niger MTCC 282 assessed as fungal growth inhibition; format: functional
Enterococcus = test: Antibacterial activity against vancomycin-resistant Enterococcus assessed as inhibition of bacterial growth; format: functional
Summary of the method: (§1)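 Growth inhibition of the drug-resistant strain was read out as the minimum inhibitory concentration (MIC), reported in µg/mL. The same protocol was also run on an ESBL strain.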

[1] = Antioxidant activity assessed as hydrogen peroxide radical scavenging activity at 100 ug/ml (reference value: 23.6 to 43.1 %); format: functional; details: dose 100.0 µg/ml
Summary of the method: (§2)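 Hydrogen peroxide scavenging was measured across a compound series of 0, 25, 50, 75 and 100 µg/ml.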

[2] = Antioxidant activity assessed as DPPH radical scavenging activity at 100 ug/ml (reference value: 22 to 40.2 %); format: functional; details: dose 100.0 µg/ml
Summary of the method: (§3)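 DPPH radical scavenging was measured at 0, 25, 50, 75 and 100 µg/ml of each compound. Ascorbic acid was the reference.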

[3] = Antioxidant activity assessed as hydrogen peroxide radical scavenging activity at 50 ug/ml (reference value: 23.6 to 43.1 %); format: functional; details: dose 50.0 µg/ml; summary of the method: as §2
[4] = Antioxidant activity assessed as nitric oxide radical scavenging activity at 50 ug/ml (reference value: 25.8 to 41.6 %); format: functional; details: dose 50.0 µg/ml
Summary of the method: (§4)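 Nitric oxide radical scavenging was tested at 0, 25, 50, 75 and 100 µg/ml of compound.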

Escherichia coli = test: Antibacterial activity against Escherichia coli MTCC 443 assessed as bacterial growth inhibition; format: functional
[5] = Antioxidant activity assessed as hydrogen peroxide radical scavenging activity at 25 ug/ml (reference value: 23.6 to 43.1 %); format: functional; details: dose 25.0 µg/ml; summary of the method: as §2
[6] = Antioxidant activity assessed as nitric oxide radical scavenging activity at 25 ug/ml (reference value: 25.8 to 41.6 %); format: functional; details: dose 25.0 µg/ml; summary of the method: as §4
[7] = Antioxidant activity assessed as DPPH radical scavenging activity at 75 ug/ml (reference value: 22 to 40.2 %); format: functional; details: dose 75.0 µg/ml; summary of the method: as §3
Staphylococcus aureus [8] = test: Antibacterial activity against methicillin-resistant Staphylococcus aureus assessed as inhibition of bacterial growth; format: functional; summary of the method: as §1
Streptococcus pyogenes = test: Antibacterial activity against Streptococcus pyogenes MTCC 442 assessed as bacterial growth inhibition; format: functional
Candida albicans = test: Antifungal activity against Candida albicans MTCC 227 assessed as fungal growth inhibition; format: functional
[9] = Antioxidant activity assessed as DPPH radical scavenging activity at 50 ug/ml (reference value: 22 to 40.2 %); format: functional; details: dose 50.0 µg/ml; summary of the method: as §3
Aspergillus clavatus = test: Antifungal activity against Aspergillus clavatus MTCC 1323 assessed as fungal growth inhibition; format: functional
Plasmodium falciparum = test: Antimalarial activity against Plasmodium falciparum assessed as parasite growth inhibition; format: functional, organism-based
Bacteria = test: Antibacterial activity against ESBL-producing bacteria assessed as bacterial growth inhibition; format: functional
Summary of the method: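 Values are minimum inhibitory concentrations (MIC) in µg/mL, determined at an outside microbiology laboratory.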

Pseudomonas aeruginosa = test: Antibacterial activity against Pseudomonas aeruginosa MTCC 1688 assessed as bacterial growth inhibition; format: functional
Staphylococcus aureus [10] = test: Antibacterial activity against Staphylococcus aureus MTCC 96 assessed as bacterial growth inhibition; format: functional
[11] = Antioxidant activity assessed as hydrogen peroxide radical scavenging activity at 75 ug/ml (reference value: 23.6 to 43.1 %); format: functional; details: dose 75.0 µg/ml; summary of the method: as §2
[12] = Antioxidant activity assessed as DPPH radical scavenging activity at 25 ug/ml (reference value: 22 to 40.2 %); format: functional; details: dose 25.0 µg/ml; summary of the method: as §3
[13] = Antioxidant activity assessed as nitric oxide radical scavenging activity at 100 ug/ml (reference value: 25.8 to 41.6 %); format: functional; details: dose 100.0 µg/ml; summary of the method: as §4
[14] = system: Mycobacterium tuberculosis; test: Antibacterial activity against Mycobacterium tuberculosis H37Rv assessed as bacterial growth inhibition; format: functional
[15] = Antioxidant activity assessed as nitric oxide radical scavenging activity at 75 ug/ml (reference value: 25.8 to 41.6 %); format: functional; details: dose 75.0 µg/ml; summary of the method: as §4

Structure (SMILES)	MFC (Aspergillus niger) [µg/mL]	MIC (Enterococcus) [µg/mL]	Activity [1] [%]	Activity [2] [%]	Activity [3] [%]	Activity [4] [%]	MIC (Escherichia coli) [µg/mL]	Activity [5] [%]	Activity [6] [%]	Activity [7] [%]	MIC (Staphylococcus aureus [8]) [µg/mL]	MIC (Streptococcus pyogenes) [µg/mL]	MFC (Candida albicans) [µg/mL]	Activity [9] [%]	MFC (Aspergillus clavatus) [µg/mL]	IC50 (Plasmodium falciparum) [µg/mL]	MIC (Bacteria) [µg/mL]	MIC (Pseudomonas aeruginosa) [µg/mL]	MIC (Staphylococcus aureus [10]) [µg/mL]	Activity [11] [%]	other results
CC(=O)c1c(C)nc(SCC(=O)Nc2ccc(OCc3ccccc3)cc2)n1-c1ccccc1	1000 (≈ 2120 µM)	500 (≈ 1060 µM)	81.9	84.3	58	64.2	125 (≈ 265 µM)	43.8	48.3	60	100 (≈ 212 µM)	125 (≈ 265 µM)	500 (≈ 1060 µM)	48.6	1000 (≈ 2120 µM)	0.93 (≈ 1.97 µM)	250 (≈ 530 µM)	50 (≈ 106 µM)	25 (≈ 53 µM)	69.4	Activity [12]: 36.4%; Activity [13]: 87.4%; MIC [14]: 500 µg/mL (≈ 1060 µM); Activity [15]: 80.3%
COc1ccc(-n2c(SCC(=O)Nc3ccc(OC(=O)c4cccs4)cc3)nc(C)c2C(C)=O)cc1	500 (≈ 959 µM)	100 (≈ 192 µM)	82.3	81.6	61	69.1	12.5 (≈ 24 µM)	39.4	42.3	68.1	100 (≈ 192 µM)	50 (≈ 95.9 µM)	1000 (≈ 1920 µM)	56.1	500 (≈ 959 µM)	0.45 (≈ 0.863 µM)	62.5 (≈ 120 µM)	12.5 (≈ 24 µM)	25 (≈ 47.9 µM)	76.4	Activity [12]: 46.8%; Activity [13]: 81.7%; MIC [14]: 25 µg/mL (≈ 47.9 µM); Activity [15]: 76.8%
COc1ccc(COc2ccc(NC(=O)CSc3nc(C)c(C(C)=O)n3-c3ccc(Br)cc3)cc2)cc1	> 1000	250 (≈ 431 µM)	84.3	73.2	60.7	65.4	125 (≈ 215 µM)	47	51.7	59.7	500 (≈ 861 µM)	125 (≈ 215 µM)	500 (≈ 861 µM)	41.3	1000 (≈ 1720 µM)	1.25 (≈ 2.15 µM)	250 (≈ 431 µM)	50 (≈ 86.1 µM)	250 (≈ 431 µM)	71	Activity [12]: 34.8%; Activity [13]: 84.3%; MIC [14]: 250 µg/mL (≈ 431 µM); Activity [15]: 75.3%
CC(=O)c1c(C)nc(SCC(=O)Nc2ccc(OCc3ccc(F)cc3)cc2)n1-c1ccc(Cl)cc1	1000 (≈ 1910 µM)	62.5 (≈ 119 µM)	88.1	91	68.4	58.3	50 (≈ 95.4 µM)	51	50.8	67	125 (≈ 239 µM)	100 (≈ 191 µM)	1000 (≈ 1910 µM)	58.6	1000 (≈ 1910 µM)	0.73 (≈ 1.39 µM)	62.5 (≈ 119 µM)	25 (≈ 47.7 µM)	100 (≈ 191 µM)	74.5	Activity [12]: 42.9%; Activity [13]: 89.5%; MIC [14]: 62.5 µg/mL (≈ 119 µM); Activity [15]: 84.3%
